Source: article PMC5831081 (Biochemistry, 2017)
Where a chain is given by its changes, count along the chain named. Where “and” joins values, the source holds several entries; their conditions need not be identical. Identical values can stand only once.

Experiments:
CYP2B4 [1] = target: T1, CYP2B4 (Oryctolagus cuniculus, UniProt P00178, H226Y); experiment: NADPH-dependent 7-EFC O-deethylation enzyme inhibition assay; type: biochemical, rabbit; settings: for mechanism of inhibition: CYP2B4, non-linear regression analysis
T1 sequence (P00178 with tags, fused parts or gaps H226Y): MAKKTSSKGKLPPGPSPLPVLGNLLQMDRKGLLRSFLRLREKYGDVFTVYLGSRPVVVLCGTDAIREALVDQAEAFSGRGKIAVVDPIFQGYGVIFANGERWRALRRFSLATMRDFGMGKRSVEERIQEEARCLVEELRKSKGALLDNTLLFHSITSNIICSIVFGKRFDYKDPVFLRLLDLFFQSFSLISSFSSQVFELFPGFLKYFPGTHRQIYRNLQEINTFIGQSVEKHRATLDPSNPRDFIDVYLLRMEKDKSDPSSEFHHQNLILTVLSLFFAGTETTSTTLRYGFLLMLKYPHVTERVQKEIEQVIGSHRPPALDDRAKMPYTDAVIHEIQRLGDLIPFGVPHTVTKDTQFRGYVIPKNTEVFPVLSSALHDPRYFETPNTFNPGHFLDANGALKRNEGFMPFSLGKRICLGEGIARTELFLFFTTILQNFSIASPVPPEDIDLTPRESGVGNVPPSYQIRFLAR

CYP2B4 [2] = target: T1, CYP2B4; experiment: NADPH oxidation assay; type: biochemical, rabbit; settings: CYP:POR:cyt b5 1:4:2, 20 μM inhibitor, 37 °C
Procedure, shortened: (§1)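 Purified CYP2B was reconstituted with POR and cyt b5 at CYP:POR:cyt b5 1:4:2, or 0:4:2 for the partner-only control. Mixtures contained ligand (20 µM unless stated) and 1% acetone in 300 µL. After 5 min preincubation at 37 °C, 0.2 mM NADPH was added. NADPH consumption was recorded kinetically as the A340 decrease (ε 6.22 mM-1 cm-1). Rates are nmol/min/nmol P450, mean ± SD of three independent experiments.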

CYP2B6 [3] = target: T2, CYP2B6 (Homo sapiens, UniProt P20813, K262R/Y226H); experiment: NADPH-dependent 7-EFC O-deethylation enzyme inhibition assay; type: biochemical; settings: for mechanism of inhibition: CYP2B6, non-linear regression analysis; for IC50: NADPH-based IC50, CYP2B6
T2 sequence (P20813 with tags, fused parts or gaps Y226H/K262R limits assumed): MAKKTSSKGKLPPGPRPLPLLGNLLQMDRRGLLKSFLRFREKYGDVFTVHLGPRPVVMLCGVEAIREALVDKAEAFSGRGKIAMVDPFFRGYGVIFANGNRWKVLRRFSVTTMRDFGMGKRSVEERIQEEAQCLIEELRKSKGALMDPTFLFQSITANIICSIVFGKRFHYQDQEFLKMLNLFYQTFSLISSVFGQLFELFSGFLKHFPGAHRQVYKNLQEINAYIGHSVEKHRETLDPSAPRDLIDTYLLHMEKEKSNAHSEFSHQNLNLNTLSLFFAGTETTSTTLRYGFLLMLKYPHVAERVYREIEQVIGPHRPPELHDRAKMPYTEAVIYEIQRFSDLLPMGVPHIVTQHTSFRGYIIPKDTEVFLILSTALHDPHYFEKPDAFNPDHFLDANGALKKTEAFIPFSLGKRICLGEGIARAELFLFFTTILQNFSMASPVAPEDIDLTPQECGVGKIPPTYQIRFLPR

CYP2B6 L363V [4] = target: T3, CYP2B6 L363V (Homo sapiens, UniProt P20813, K262R/L363V/Y226H); experiment: as above; type: biochemical
T3 sequence (P20813 with tags, fused parts or gaps Y226H/K262R/L363V limits assumed): T2 sequence (P20813 with tags, fused parts or gaps Y226H/K262R limits assumed) with L344V

human CYP2B6 = experiment: Spectral binding titration; settings: CYP2B6 spectral titration, with vs without POR
CYP2B6 [5] = target: T2, CYP2B6; experiment: Spectral binding titration; settings: for Kd: KS
CYP2B6 L363V [6] = target: T3, CYP2B6 L363V; settings: CYP2B6 L363V valine mutant
rat CYP2B1 = target: T4, rat CYP2B1 (Rattus norvegicus, UniProt P00176); experiment: Spectral binding titration; settings: spectral binding titrations
T4 sequence (P00176 1-491): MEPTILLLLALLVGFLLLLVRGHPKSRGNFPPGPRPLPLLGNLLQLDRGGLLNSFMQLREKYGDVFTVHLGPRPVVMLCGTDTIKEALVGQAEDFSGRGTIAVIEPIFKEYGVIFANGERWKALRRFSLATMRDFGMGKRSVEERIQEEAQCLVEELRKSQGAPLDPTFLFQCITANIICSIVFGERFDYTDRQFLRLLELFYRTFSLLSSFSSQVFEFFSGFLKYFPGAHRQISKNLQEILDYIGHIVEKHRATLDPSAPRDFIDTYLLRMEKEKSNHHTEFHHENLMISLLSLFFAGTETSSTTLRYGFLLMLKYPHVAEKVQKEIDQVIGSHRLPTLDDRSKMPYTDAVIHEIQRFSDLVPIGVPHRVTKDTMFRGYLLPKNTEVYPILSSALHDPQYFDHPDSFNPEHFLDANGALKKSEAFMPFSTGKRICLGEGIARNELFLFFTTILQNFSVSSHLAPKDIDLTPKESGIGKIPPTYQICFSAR

rabbit CYP2B4 = target: T5, rabbit CYP2B4 (Oryctolagus cuniculus, UniProt P00178, A26S/E2A/G22K/H226Y/H23K/H27K/K25S/P24T/R29K); experiment: Spectral binding titration; settings: spectral binding titrations
T5 sequence (P00178 with tags, fused parts or gaps H226Y limits assumed): T1 sequence (P00178 with tags, fused parts or gaps H226Y)

CYP2B4 I363V [7] = target: T6, CYP2B4 I363V (Oryctolagus cuniculus, UniProt P00178, H226Y/I363V); settings: CYP2B4 I363V valine mutant
T6 sequence (P00178 with tags, fused parts or gaps H226Y/I363V limits assumed): T1 sequence (P00178 with tags, fused parts or gaps H226Y) with I344V

CYP2B4 I363V [8] = target: T6, CYP2B4 I363V; experiment: NADPH-dependent 7-EFC O-deethylation kinetics; type: biochemical, rabbit
Procedure, shortened: (§2)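 Purified CYP2B was reconstituted with POR and cyt b5 (molar 1:4:2 or 1:4:0), 2.5–5 pmol CYP, in 100 µL HEPES pH 7.4 with 7-EFC at 37 °C. After 5 min preincubation, 1 mM NADPH was added. After 5 min, reactions were quenched with ice-cold acetonitrile and diluted into 0.1 M Tris pH 9.0. 7-HFC was measured by fluorescence (ex 410/em 510 nm) against a daily 0–50 µM 7-HFC standard curve.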

CYP2B1 = target: T7, CYP2B1 (Rattus norvegicus, UniProt P00176); experiment: NADPH-dependent 7-EFC O-deethylation kinetics; type: biochemical
T7 sequence (P00176 1-491): T4 sequence (P00176 1-491)
Procedure, shortened: as §2

CYP2B6 [9] = target: T2, CYP2B6; experiment: Cumene hydroperoxide; type: biochemical; settings: for IC50: CuOOH-based IC50, CYP2B6
Procedure, shortened: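 Purified CYP2B6 was tested alone or with cyt b5 (CYP:cyt b5 1:2) in HEPES buffer at 37 °C, with 7-EFC near KM and varying test compound. Reactions started with 0.5 mM cumene hydroperoxide. For kinetics, 7-HFC formation was followed continuously in stirred 500 µL of 0–200 µM 7-EFC. Initial-slope rates were fitted to Michaelis–Menten. IC50 came from a four-parameter logistic fit. Mean ± SD, n=3.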

CYP2B6 [10] = target: T2, CYP2B6; experiment: Incubation of POA with CYP2B6, UPLC-MS search for oxidative metabolites; type: in vitro ADME; settings: POA incubated with CYP2B6, with or without NADPH
POR:cyt b5 = POR:cyt b5 (Rattus norvegicus, UniProt P00173+P00388); experiment: NADPH oxidation assay, redox partners only; type: biochemical; settings: control POR:cyt b5=4:2 without CYP; 20 μM 4-CPI; 37 °C
Procedure, shortened: as §1

[11] = KI, CYP2B6, CYP:POR:cyt b5 1:4:2, 0-200 μM 7-EFC, 37 °C
[12] = Ki,app (Cheng-Prusoff from IC50), CYP2B6, absence of cyt b5
[13] = Ki,app (Cheng-Prusoff from IC50), CYP2B6, presence of cyt b5
[14] = CYP2B6, with POR (1 μM CYP, 4 μM POR), HEPES buffer
[15] = CYP2B6, without POR, HEPES buffer
[16] = CYP2B6, without POR, sucrose buffer

POR:cyt b5, sequence (P00388 whole entry): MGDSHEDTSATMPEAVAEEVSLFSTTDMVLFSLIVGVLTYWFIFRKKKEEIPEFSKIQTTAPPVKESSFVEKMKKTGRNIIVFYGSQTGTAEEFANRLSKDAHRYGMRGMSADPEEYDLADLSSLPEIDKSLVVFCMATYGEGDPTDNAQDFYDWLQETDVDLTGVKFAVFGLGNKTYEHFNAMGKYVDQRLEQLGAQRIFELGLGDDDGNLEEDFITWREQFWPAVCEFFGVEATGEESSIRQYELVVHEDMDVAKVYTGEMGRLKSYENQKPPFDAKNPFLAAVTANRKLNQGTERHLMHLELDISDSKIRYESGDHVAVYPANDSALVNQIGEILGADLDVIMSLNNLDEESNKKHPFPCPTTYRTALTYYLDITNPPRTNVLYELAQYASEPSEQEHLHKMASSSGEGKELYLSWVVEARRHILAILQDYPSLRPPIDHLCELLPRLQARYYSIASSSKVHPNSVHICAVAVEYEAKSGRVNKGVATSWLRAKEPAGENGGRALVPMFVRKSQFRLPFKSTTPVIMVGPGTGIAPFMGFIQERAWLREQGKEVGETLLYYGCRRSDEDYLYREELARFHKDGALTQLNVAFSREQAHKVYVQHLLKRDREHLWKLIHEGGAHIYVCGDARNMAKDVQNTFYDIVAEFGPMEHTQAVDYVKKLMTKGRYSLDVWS
POR:cyt b5, sequence (P00173 whole entry): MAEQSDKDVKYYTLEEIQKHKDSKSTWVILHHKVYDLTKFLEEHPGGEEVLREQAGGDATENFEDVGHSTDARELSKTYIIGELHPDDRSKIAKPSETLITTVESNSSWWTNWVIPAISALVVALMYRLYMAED

Structure (SMILES) | Ki (CYP2B4 [1]) | mechanism of inhibition (CYP2B4 [1]) | NADPH oxidation rate (CYP2B4 [2]) | mechanism of inhibition (CYP2B6 [3]) | Ki (CYP2B6 [3]; [11]) | Ki (CYP2B6 [3]; [12]) | Ki (CYP2B6 [3]; [13]) | IC50 (CYP2B6 [3]; CYP:POR (no cyt b5)) | IC50 (CYP2B6 [3]; CYP:POR:cyt b5) | Ki (CYP2B6 L363V [4]) | fold increase of KS (decrease in affinity) on including POR (human CYP2B6) | Type-II (%) (CYP2B6 [5]; [14]) | Type-II (%) (CYP2B6 [5]; [15]) | Type-II (%) (CYP2B6 [5]; [16]) | Kd (CYP2B6 [5]; [14]) | Kd (CYP2B6 [5]; [15]) | Kd (CYP2B6 [5]; [16]) | other results
Nc1ccc(Oc2cc(Cl)c(Cl)cc2Cl)cc1 [2′4′5′TCPOA, 4-(2′,4′,5′-trichlorophenoxy)aniline] | 370 ± 40 nM | competitive inhibitors | 20±1 nmol/min/nmolP450 | competitive inhibitors | 0.64 ± 0.08 µM | 1.8 µM | 0.22 µM | 3.7 ± 0.3 µM | 0.43 ± 0.04 µM | 0.75 ± 0.1 µM | 4-6 fold | 17±3% | 19±1% | 9±1% | 8100 ± 1700 nM | 1400 ± 400 nM | 700 ± 300 nM | fold increase of KS (decrease in affinity) on including POR (human CYP2B6; listed as 2′4′5′-TCPOA): 5.8 fold
Nc1ccc(Cc2ccc(Cl)cc2Cl)cc1 [2′4′DCBA, 4-[(2′,4′-dichlorophenyl)methyl]aniline] | – | – | – | – | – | – | – | – | – | – | – | – | – | – | – | – | – | relative affinity among the congeners (CYP2B6 L363V [6]): highest affinity; relative affinity among the ligands tested (rat CYP2B1): highest affinity; relative affinity among the ligands tested (rabbit CYP2B4): highest affinity; relative affinity among the congeners (CYP2B4 I363V [7]): highest affinity; relative affinity among the ligands tested (CYP2B6 [5]; spectral binding titrations, CYP2B6): highest affinity
CCOc1ccc2c(C(F)(F)F)cc(=O)oc2c1 [7-EFC, 7-Ethoxy-4-(trifluoromethyl)coumarin, reference compound] | – | – | – | – | – | – | – | – | – | – | – | – | – | – | – | – | – | Michaelis constant for 7-EFC (CYP2B4 I363V [8]): ~ 120 μM; Michaelis constant for 7-EFC (CYP2B1): ~ 120 μM; kcat of 7-EFC O-deethylation (CYP2B6 [9]; CYP2B6 with CuOOH): 0.42 min⁻¹; Km (CYP2B6 [9]; human, CYP2B6 enzyme with cumene hydroperoxide, pH 7.4): 56 µM
Nc1ccc(Oc2ccccc2)cc1 [POA, 4-(phenoxy)aniline] | 1300 ± 650 nM | competitive inhibitors | 33±2 nmol/min/nmolP450 | competitive inhibitors | 13 ± 1.9 µM | 7.5 µM | 13.5 µM | 15 ± 1 µM | 27 ± 5 µM | 67 ± 10 µM | 4.2 fold and 4-6 fold | 9.2±3.3% | 16±1% | 26±1% | 2800 ± 1400 nM | 670 ± 360 nM | 1200 ± 200 nM | fold increase of IC50 by cyt b5 (CYP2B6 [3]; CYP2B6, NADPH-driven, with vs without cyt b5): 1.8 fold; mechanism of inhibition (CYP2B6 L363V [4]; CYP2B6 L363V, non-linear regression analysis): non-competitive inhibitor; IC50 (CYP2B6 [9]; CYP alone): 38 ± 7 µM; IC50 (CYP2B6 [9]; CYP:cyt b5): 44 ± 14 µM; CYP-mediated oxidative metabolites identified by UPLC-MS (CYP2B6 [10]): no potential CYP-mediated oxidative metabolites
Clc1ccc(-c2c[nH]cn2)cc1 [4-CPI, 4-(4-chlorophenyl)imidazole, reference compound] | – | – | 10±1 nmol/min/nmolP450 | – | – | – | – | – | – | – | – | – | – | – | – | – | – | NADPH oxidation rate (POR:cyt b5): 12±1 nmol/min/nmolP450
